Test results from publication PMC9075791 (RSC Advances, 2019).

Experiments:
[1] = Cell-free aggregation assay; assay type: physicochemical; conditions: for Detected CAC: critical aggregation concentration, 1× HBSS, 20 mM HEPES, pH 7.2; for aggregator / non-aggregator in aggregation assay: real time dose responses
In short: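 Assay buffer (1× HBSS, 20 mM HEPES, pH 7.2) was equilibrated in wells of the RWG reader for 1 h. After a 2 min baseline, a compound dilution series (from DMSO stocks, maximum 1‰ final DMSO) was added and wavelength shift was recorded for 1 h. A DMSO range set the background. Responses at a fixed time were plotted against concentration to give the CAC. Each assay was run at least three times.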

[2] = cited from earlier work
[3] = test system: HT-29 cells; test: DMR agonism assay; assay type: cell-based, Human
In short: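 HT-29 cells were grown in McCoy's 5A with 10% FBS at 37 °C/5% CO2. They were seeded on RWG biosensor plates for ~24 h to form a monolayer, washed, and held 1 h in HBSS/20 mM HEPES pH 7.2, or in the same buffer with tween-80 for detergent runs. After a 2 min baseline, test compound was added and DMR was monitored for 1 h. The background-corrected maximal amplitude was used. Two independent runs, each at least in duplicate (n = 4).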

[4] = target: Muscarinic M3 receptor (Homo sapiens, UniProt P20309); test: DMR desensitization assay, M3; assay type: cell-based; conditions: HT-29 cells; active compounds at concentrations above 50 μM
Sequence of Muscarinic M3 receptor (P20309 whole entry): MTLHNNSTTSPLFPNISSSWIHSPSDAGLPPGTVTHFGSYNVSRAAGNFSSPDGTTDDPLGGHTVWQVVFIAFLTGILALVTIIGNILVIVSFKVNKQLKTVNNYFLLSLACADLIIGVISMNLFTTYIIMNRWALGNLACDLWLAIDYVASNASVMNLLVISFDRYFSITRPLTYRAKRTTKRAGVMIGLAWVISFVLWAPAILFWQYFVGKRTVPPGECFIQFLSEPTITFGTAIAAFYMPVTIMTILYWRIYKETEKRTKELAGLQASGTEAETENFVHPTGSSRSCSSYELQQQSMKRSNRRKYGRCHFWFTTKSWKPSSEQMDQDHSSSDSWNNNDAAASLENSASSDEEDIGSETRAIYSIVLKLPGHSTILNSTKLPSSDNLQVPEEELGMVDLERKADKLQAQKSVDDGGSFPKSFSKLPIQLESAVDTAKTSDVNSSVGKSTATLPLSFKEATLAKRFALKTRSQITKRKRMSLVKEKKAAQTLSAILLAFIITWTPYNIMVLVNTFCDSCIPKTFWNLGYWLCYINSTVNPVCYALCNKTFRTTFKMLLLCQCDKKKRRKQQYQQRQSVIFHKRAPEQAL

Detected CAC [1]	aggregator / non-aggregator in aggregation assay [1]	Structure (SMILES)	Literature CAC detected by DLS [2]	DMR response ([3]; at 100 μM)	inhibition of the DMR response of acetylcholine against muscarinic M3 receptor [4]	DMR response (in words) ([3]; to its solubility limit)
1.6 µM	–	O=c1cc(-c2ccc(O)c(O)c2)oc2cc(O)cc(O)c12 [Luteolin]	<50 ([ref. 12]) μM	–	–	–
5.7 µM	–	O=c1c(O)c(-c2ccc(O)c(O)c2)oc2cc(O)cc(O)c12 [Quercetin]	–	less than 100 pm	false inhibited	–
25.2 µM	–	COc1cc(C2Oc3cc([C@H]4Oc5cc(O)cc(O)c5C(=O)[C@@H]4O)ccc3OC2CO)ccc1O (some centres unmarked) [Silybin]	0.47 ([ref. 16]) μM	–	–	–
42.8 µM	–	O=c1c(-c2ccc(O)cc2)coc2cc(O)cc(O)c12 [Genistein]	<75 ([ref. 12]) μM	–	–	–

The remaining lines, values behind:

Structure (SMILES)	Detected CAC [1]	aggregator / non-aggregator in aggregation assay [1]	Literature CAC detected by DLS [2]	DMR response ([3]; at 100 μM)	inhibition of the DMR response of acetylcholine against muscarinic M3 receptor [4]	DMR response (in words) ([3]; to its solubility limit)
O=C(O)c1cccnc1 [Nicotinic acid]	–	non-aggregator	–	–	–	–
COc1cc(O)c2c(c1)C(=O)c1cc(C)cc(O)c1C2=O [Physcion]	Undetected	–	0.32 ([ref. 16]) μM	–	–	–
COc1cc(/C=C/C(=O)CC(=O)/C=C/c2ccc(O)c(OC)c2)ccc1O [Curcumin]	9.6 µM	aggregator	17 ([ref. 16]) μM	–	did not inhibit	barely triggered any cellular mass redistributions
